From article PMC2895358 (Journal of Medicinal Chemistry, 2010)

What was measured:
[1] = target: T1, cruzain (Trypanosoma cruzi, UniProt P25779); experiment: LC/MS stability of compounds in the presence or absence of cruzain; assay type: physicochemical; settings: for behaviour as cruzain substrate: LC/MS and time-dependence assay
How it was run: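 Test compound solutions in 2 mM Bis Tris pH 5.8, with or without 100 nM cruzain, analysed by LC/MS at time points from 30 min to 24 h, with elution monitored at 254 nm, to detect degradation and whether cruzain catalyses it. In a separate run, cruzain activity was followed after incubation with test compound (1 or 10 μM) from 0 to 240 min.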

[2] = target: T1, cruzain; experiment: Cruzain inhibition assay; assay type: biochemical; settings: for time-dependence of cruzain inhibition over incubation: incubation 0 to 240 min, 1 μM of 8, 10 μM of 11, 10 uM of 4, 100 uM of 5
[3] = target: T1, cruzain; experiment: In vitro activity of compound 11 and representative analogues against cruzain; assay type: biochemical

T1 sequence (P25779 123-337 limits assumed): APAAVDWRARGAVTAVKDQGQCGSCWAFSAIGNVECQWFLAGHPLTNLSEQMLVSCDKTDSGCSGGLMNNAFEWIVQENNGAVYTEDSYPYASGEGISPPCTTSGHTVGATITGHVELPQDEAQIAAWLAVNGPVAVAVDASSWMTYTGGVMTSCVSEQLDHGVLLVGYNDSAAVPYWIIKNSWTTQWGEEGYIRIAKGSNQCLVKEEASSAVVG

| behaviour as cruzain substrate [1] | Ki [2] | Structure (SMILES) | time-dependence of cruzain inhibition over incubation [2] | IC50 [3] | stability by LC/MS in the absence of cruzain ([1]; 2 mM Bis Tris pH 5.8, no cruzain, one day) |
| --- | --- | --- | --- | --- | --- |
| did not behave as substrates | 1600 nM | COc1ccc(Cl)cc1NC(=O)COC(=O)C(CC(C)C)N1C(=O)C2CC=CCC2C1=O (stereo not drawn) [Compound 4] |  |  |  |
| did not behave as substrates |  | CC(C)C(NC(=O)c1ccco1)C(=O)NCC(c1ccco1)N1CCCCC1 (stereo not drawn) [Compound 5] |  |  |  |
|  | 65 nM | O=C(CNC(=O)c1ccccc1)OC(C(=O)Nc1cc(C(F)(F)F)ccc1Cl)c1ccccc1 (stereo not drawn) [Compound 8] | clear time-dependent effect |  |  |

| Structure (SMILES) | behaviour as cruzain substrate [1] | Ki [2] | time-dependence of cruzain inhibition over incubation [2] | IC50 [3] | stability by LC/MS in the absence of cruzain ([1]; 2 mM Bis Tris pH 5.8, no cruzain, one day) |
| --- | --- | --- | --- | --- | --- |
| O=C(CNC(=O)c1ccc(Cl)cc1)OC(C(=O)Nc1ccc(Cl)cc1C(F)(F)F)c1ccccc1 (stereo not drawn) [Compound 11] | identified as a cruzain substrate |  | clear time-dependent effect | 260 nM | still observed in solution even after one day of incubation |
